Results pooled from the literature.
Protocols differ between the studies behind these lines.
ABL1 M351T: Tyrosine-protein kinase ABL1 (ABL1, Homo sapiens, UniProt P00519, M351T)
ABL1 phosphorylated: Tyrosine-protein kinase ABL1, phosphorylated (ABL1, Homo sapiens, UniProt P00519)
ABL1 F317I non-phosphorylated: Tyrosine-protein kinase ABL1, non-phosphorylated (ABL1, Homo sapiens, UniProt P00519, F317I)
ABL1 F317L non-phosphorylated: Tyrosine-protein kinase ABL1, non-phosphorylated (ABL1, Homo sapiens, UniProt P00519, F317L)
ABL1 T315I non-phosphorylated: Tyrosine-protein kinase ABL1, non-phosphorylated (ABL1, Homo sapiens, UniProt P00519, T315I)
ABL1 Q252H: Tyrosine-protein kinase ABL1 (ABL1, Homo sapiens, UniProt P00519, Q252H)
ABL1 Q252H phosphorylated: Tyrosine-protein kinase ABL1, phosphorylated (ABL1, Homo sapiens, UniProt P00519, Q252H)
ABL1 non-phosphorylated: Tyrosine-protein kinase ABL1, non-phosphorylated (ABL1, Homo sapiens, UniProt P00519)
ABL1 Y253F phosphorylated: Tyrosine-protein kinase ABL1, phosphorylated (ABL1, Homo sapiens, UniProt P00519, Y253F)

N[C@@H]1CCN(c2nccc(-c3cnn4ncccc34)n2)C1 — remaining binding (ABL1 M351T; binding; 1 µM): 100%
COc1cnc(Nc2cccc(S(N)(=O)=O)c2)nc1N1CCN(c2ccccc2)CC1 — remaining binding (Tyrosine-protein kinase ABL1, phosphorylated (ABL1, Homo sapiens, UniProt P00519, M351T); binding, competition with immobilised ligand; 1 µM): 98%
CN(C)c1nccc(-c2cnn3ncccc23)n1 — remaining binding (ABL1 M351T; binding; 1 µM): 100%
CN1CCN(c2ccc(Nc3nccc(-c4cccc([N+](=O)[O-])c4)n3)cc2C(F)(F)F)CC1 — remaining binding (Tyrosine-protein kinase ABL1 (ABL1, Homo sapiens, UniProt P00519, E255K); binding; 10 µM): 5.8%
COc1ncc2cc3ccccc3nc2c1C#N — remaining binding (ABL1 phosphorylated; cell-free assay, competition with immobilised ligand; 5 µM): 93%
CC1CCCN1c1nccc(-c2cnn3ncccc23)n1 (centres unmarked) — remaining binding (Tyrosine-protein kinase ABL1 (ABL1, Homo sapiens, UniProt P00519, F317L); binding; 1 µM): 96%
CO[C@@H](C)c1c(Nc2ccc([C@H](N(C)C(=O)C3CCS(=O)(=O)CC3)C(F)(F)F)cc2)cnc2cc(Cl)nn12 — remaining binding (ABL1 F317I non-phosphorylated; binding, competition with immobilised ligand; 1 µM): 100%
c1cnn2ncc(-c3ccnc(N4CCC45COC5)n3)c2c1 — remaining binding (ABL1 M351T; binding; 1 µM): 48%
O=C(c1ccc(Nc2ncc(Cl)c(-c3ccc(Cl)s3)n2)cc1)N1CCC(N2CCCC2)CC1 — remaining binding (ABL1 F317L non-phosphorylated; binding, competition with immobilised ligand; 1 µM): 65%
C[C@@H](c1ccc(-n2cnc3c(N)ncnc32)cc1)N1CCc2nn(C)c(Cc3ccccc3)c2C1=O — remaining binding (ABL1 T315I non-phosphorylated; binding, competition with immobilised ligand; 0.1 µM): 33%
CN(C(=O)c1ccccc1)c1cc(N(C)c2ccc3c(c2)CCc2ccc(C(=O)NCCN4CCOCC4)cc2C3=O)ccc1F — remaining binding (ABL1 F317I non-phosphorylated; binding, competition with immobilised ligand; 1 µM): 79%
O=C(NCCCN1CCOCC1)c1ccc(Nc2ncc(Cl)c(-c3ccc(Cl)s3)n2)cc1 — remaining binding (ABL1 F317I non-phosphorylated; binding, competition with immobilised ligand; 1 µM): 100%
F[C@@H]1CCN(c2nccc(-c3cnn4ncccc34)n2)C1 — remaining binding (ABL1 Q252H; binding; 1 µM): 93%
O=C(NCC1CCOCC1)c1n[nH]cc1NC(=O)c1c(F)cccc1F — remaining binding (ABL1 F317I non-phosphorylated; binding, competition with immobilised ligand; 1 µM): 86%
COC(=O)Nc1nc2ccc(C(=O)c3ccccc3)cc2[nH]1 — remaining binding (Tyrosine-protein kinase ABL1, phosphorylated (ABL1, Homo sapiens, UniProt P00519, T315I); cell-free assay, competition with immobilised ligand; 10 µM): 3.2%
COc1cnc(Nc2cccc(S(N)(=O)=O)c2)nc1N1CCN(c2ccccc2)C(=O)C1 — remaining binding (ABL1 phosphorylated; binding, competition with immobilised ligand; 1 µM): 93%
C[C@@]1(Cc2ccc(C#N)cc2)C(=O)N(c2cc(Cl)cc(Cl)c2)c2ncc(C(=O)NC3(c4nc(C5CCC5)no4)CC3)n21 — remaining binding (ABL1 F317I non-phosphorylated; binding, competition with immobilised ligand; 1 µM): 94%
O=C(Nc1c[nH]nc1C(=O)NC1CCNCC1)c1cc(F)cc(F)c1 — remaining binding (Tyrosine-protein kinase ABL1, phosphorylated (ABL1, Homo sapiens, UniProt P00519, F317I); binding, competition with immobilised ligand; 1 µM): 85%
c1cncc(-c2cccc(Nc3nccc(NC4CCCCC4)n3)c2)c1 — remaining binding (ABL1 Q252H phosphorylated; binding, competition with immobilised ligand; 10 µM): 24%
C=CC(=O)N1CCC(C(=O)NCC(=O)N2CCN(c3nc(-c4cnc(N)nc4C(F)F)nc(N4CCOCC4)n3)CC2)CC1 — remaining binding (ABL1 non-phosphorylated; binding, competition with immobilised ligand; 1 µM): 80%
CNC(=O)Nc1ccc2c(c1)[C@@]1(CC2)OC(=O)N(CC(=O)N(Cc2ccc(F)cc2)[C@@H](C)C(F)(F)F)C1=O — remaining binding (ABL1 Y253F phosphorylated; cell-free assay, competition with immobilised ligand; 1 µM): 100%
O=C(c1ccc(Nc2ncc(Cl)c(-c3cc4ccccc4s3)n2)cc1)N1CCC(N2CCCC2)CC1 — remaining binding (ABL1 phosphorylated; binding, competition with immobilised ligand; 1 µM): 26%
Cc1nc(Cc2cccc(C(F)(F)F)c2)sc1-c1ccc(C(N)=O)nc1 — remaining binding (Tyrosine-protein kinase ABL1, non-phosphorylated (ABL1, Homo sapiens, UniProt P00519, Q252H); cell-free assay, competition with immobilised ligand; 1 µM): 87%
C[C@@H]1CCN(c2nccc(-c3cnn4ncccc34)n2)C1 — remaining binding (ABL1 M351T; binding; 1 µM): 100%
O=C(NCCCN1CCOCC1)c1ccc(Nc2nccc(-c3cc4ccccc4s3)n2)cc1 — remaining binding (ABL1 F317L non-phosphorylated; binding, competition with immobilised ligand; 1 µM): 90%
Nc1ncc2c(n1)-c1c([nH]c3ccc(C#CC4CC4)cc13)CCCC2 — remaining binding (ABL1 non-phosphorylated; binding, competition with immobilised ligand; 1 µM): 95%
O=C(c1ccc(Nc2nccc(-c3cc4ccccc4s3)n2)cc1)N1CCC(N2CCCC2)CC1 — remaining binding (ABL1 phosphorylated; binding, competition with immobilised ligand; 1 µM): 21%
COc1ccnn2ncc(-c3ccnc(N(C)C)n3)c12 — remaining binding (ABL1 Q252H; binding; 1 µM): 82%
CCCCN(CCCC)C(=O)CN1C[C@H](c2cc(OC)c3c(c2)OCO3)[C@@H](C(=O)O)[C@@H]1CC(C)(C)CCC — remaining binding (ABL1 F317I non-phosphorylated; binding, competition with immobilised ligand; 1 µM): 98.5%
CNC(=O)[C@@H]1CC[C@@H](n2c(-c3ccc4cnccc4c3)nc3ccc(C(=O)NCc4cccc(C(N)=O)c4)cc32)C1 — remaining binding (ABL1 F317I non-phosphorylated; binding, competition with immobilised ligand; 1 µM): 100%
CCN1CCN(Cc2ccc(C(=O)Nc3ccc(C)c(Oc4ccc5c(c4)CC(=O)N5)c3)cc2C(F)(F)F)CC1 — remaining binding (ABL1 phosphorylated; binding, competition with immobilised ligand; 1 µM): 34%
CC(=O)N1CCC(c2ccc(C(=O)NC(=N)N)cc2C(F)(F)F)CC1 — remaining binding (ABL1 Q252H phosphorylated; cell-free assay, competition with immobilised ligand; 1 µM): 100%
Cc1cnc(Nc2ccc(C(=O)N3CCC(N4CCCC4)CC3)cc2)nc1-c1cc2ccccc2s1 — remaining binding (ABL1 Y253F phosphorylated; binding, competition with immobilised ligand; 1 µM): 0.6%
Cc1cnn2ncc(-c3ccnc(N(C)C)n3)c2c1 — remaining binding (ABL1 M351T; binding; 1 µM): 91%
CCCOc1ccc([C@@H]2[C@@H](C(=O)O)[C@H](c3ccc4c(c3)OCO4)CN2CC(=O)Nc2c(CC)cccc2CC)cc1 — remaining binding (ABL1 T315I non-phosphorylated; cell-free assay, competition with immobilised ligand; 1 µM): 83%
